From ChEMBL document CHEMBL5674867, “The SUV39H1 inhibitor chaetocin induces differentiation and shows synergistic cytotoxicity with other epigenetic drugs in acute myeloid leukemia cells” (Blood Cancer J, 2015)
Calls of active or inactive are those of the source. The calls are words filed in the database; no cut-off is given here.

Assays:
KG-1a [1] = test: Cytotoxicity against human KG-1a cells assessed as decrease in cell viability measured after 24 hrs by MTT assay; assay type: functional, cell-based
How it was run: (§1)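 MTT viability read 24 h after exposure over a low concentration range (0–25 μM for one inhibitor, 0–100 for the other as printed). IC50 was derived for each line. Culture: HL-60 and U937 in RPMI + 10% FBS, KG-1a in IMDM + 15% FBS.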

HL-60 [2] = test: Cytotoxicity against human HL-60 cells assessed as decrease in cell viability measured after 48 hrs by MTT assay; assay type: functional, cell-based; conditions: HL-60, 48 h
HL-60 [3] = test: Cytotoxicity against human HL-60 cells at 20 nM assessed as decrease in cell viability in combination with 0.5 uM SAHA measured after 24 hrs by MTT assay; assay type: functional
HL-60 [4] = test: Cytotoxicity against human HL-60 cells assessed as decrease in cell viability measured after 24 hrs by MTT assay; assay type: functional, cell-based; conditions: HL-60, 24 h; how it was run: as §1
U-937 [5] = test: Cytotoxicity against human U-937 cells at 20 nM assessed as decrease in cell viability in combination with 0.5 uM SAHA measured after 24 hrs by MTT assay; assay type: functional
KG-1a [6] = test: Cytotoxicity against human KG-1a cells at 20 nM assessed as decrease in cell viability in combination with 0.5 uM SAHA measured after 24 hrs by MTT assay; assay type: functional
U-937 [7] = test: Cytotoxicity against human U-937 cells assessed as decrease in cell viability measured after 24 hrs by MTT assay; assay type: functional, cell-based; conditions: U-937, 24 h; how it was run: as §1
KG-1a [8] = test: Cytotoxicity against human KG-1a cells assessed as decrease in cell viability measured after 48 hrs by MTT assay; assay type: functional, cell-based
U-937 [9] = test: Cytotoxicity against human U-937 cells assessed as decrease in cell viability measured after 48 hrs by MTT assay; assay type: functional, cell-based; conditions: U-937, 48 h
KG-1a [10] = test: Cytotoxicity against human KG-1a cells at 20 nM assessed as decrease in cell viability in combination with 50 nM JQ-1 measured after 24 hrs by MTT assay; assay type: functional, cell-based
KG-1a [11] = test: Induction of myeloid differentiation in human KG-1a cells at 50 nM in combination with 20 nM chaetocin measured after 12 hrs by Liu's staining method; assay type: functional, cell-based
How it was run: (§2)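 Cells received single epigenetic inhibitors or combinations and were collected by cytospin. After Liu's staining (reagent A 1 min, reagent B 2.5 min), differentiated cells were counted under a light microscope. Mean ± s.e. of three independent experiments.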

HL-60 [12] = test: Induction of myeloid differentiation in human HL-60 cells at 50 nM in combination with 20 nM chaetocin measured after 12 hrs by Liu's staining method; assay type: functional, cell-based; how it was run: as §2
U-937 [13] = test: Cytotoxicity against human U-937 cells at 20 nM assessed as decrease in cell viability in combination with 50 nM JQ-1 measured after 24 hrs by MTT assay; assay type: functional, cell-based
U-937 [14] = test: Induction of myeloid differentiation in human U-937 cells at 50 nM in combination with 20 nM chaetocin measured after 12 hrs by Liu's staining method; assay type: functional, cell-based; how it was run: as §2
HL-60 [15] = test: Cytotoxicity against human HL-60 cells at 20 nM assessed as decrease in cell viability in combination with 50 nM JQ-1 measured after 24 hrs by MTT assay; assay type: functional, cell-based

| Structure (SMILES) | IC50 (KG-1a [1]) [nM] | IC50 (HL-60 [2]) [nM] | Activity (HL-60 [3]) [%] | IC50 (HL-60 [4]) [nM] | Activity (U-937 [5]) [%] | Activity (KG-1a [6]) [%] | IC50 (U-937 [7]) [nM] | IC50 (KG-1a [8]) [nM] | IC50 (U-937 [9]) [nM] | Activity (KG-1a [10]) | Activity (KG-1a [11]) | Activity (HL-60 [12]) | Activity (U-937 [13]) | Activity (U-937 [14]) | Activity (HL-60 [15]) |
| --- | --- | --- | --- | --- | --- | --- | --- | --- | --- | --- | --- | --- | --- | --- | --- |
| CN1C(=O)[C@@]23C[C@]4([C@]56C[C@@]78SS[C@@](CO)(C(=O)N7[C@H]5Nc5ccccc56)N(C)C8=O)c5ccccc5N[C@@H]4N2C(=O)[C@]1(CO)SS3 [CHAETOCIN] | 0.103 | 0.127 | 40 | 0.153 | 20 | 40 | 0.096 | 0.095 | 0.082 | – | – | – | – | – | – |
| CN1C(=O)[C@@]23C[C@]4([C@]56C[C@@]78SS[C@@](CO)(C(=O)N7[C@H]5Nc5ccccc56)N(C)C8=O)c5ccccc5N[C@@H]4N2C(=O)[C@]1(CO)SS3.Cc1sc2c(c1C)C(c1ccc(Cl)cc1)=N[C@@H](CC(=O)OC(C)(C)C)c1nnc(C)n1-2 | – | – | – | – | – | – | – | – | – | Active | inactive | inactive | inactive | inactive | Active |
